The source of these data is ChEMBL document CHEMBL2380248, “Matrix metalloproteinase inhibitors based on the 3-mercaptopyrrolidine core” (J Med Chem, 2013).

Holding throughout (settings): read-out: Ki(app)
The target in assay [1] is Matrix metalloproteinase-14 (Homo sapiens, UniProt P50281). Put plainly: Inhibition of MMP-14 (unknown origin) using Mca-PLGLDpa-AR-NH2 as substrate preincubated for 30 mins by fluorescence assay. Summed up: (§1)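 Fluorogenic assay at 25°C in 50 mM HEPES pH 7.5, 10 mM CaCl2, 200 mM NaCl, 0.01% Brij-35, 5 μM TCEP. Inhibitor in DMSO preincubated 30 min with enzyme (0.2–7 nM), then started with Mca-PLGLDpa-AR-NH2 (4 μL of […] in 50% DMSO); product release followed at λex 328/λem 393 nm.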

Assay [2] concerns the target Collagenase 3 (Homo sapiens, UniProt P45452). Kind of assay: Inhibition of MMP-13 (unknown origin) using Mca-PLGLDpa-AR-NH2 as substrate preincubated for 30 mins by fluorescence assay. Summed up:
as §1

Assay [3] concerns the target Matrix metalloproteinase-9 (Homo sapiens, UniProt P14780). Put plainly: Inhibition of MMP-9 (unknown origin) using Mca-PLGLDpa-AR-NH2 as substrate preincubated for 30 mins by fluorescence assay. Summed up: as §1
Assay [4] concerns the target T1, Matrilysin (Homo sapiens, UniProt P09237).
T1 sequence (P09237 whole entry): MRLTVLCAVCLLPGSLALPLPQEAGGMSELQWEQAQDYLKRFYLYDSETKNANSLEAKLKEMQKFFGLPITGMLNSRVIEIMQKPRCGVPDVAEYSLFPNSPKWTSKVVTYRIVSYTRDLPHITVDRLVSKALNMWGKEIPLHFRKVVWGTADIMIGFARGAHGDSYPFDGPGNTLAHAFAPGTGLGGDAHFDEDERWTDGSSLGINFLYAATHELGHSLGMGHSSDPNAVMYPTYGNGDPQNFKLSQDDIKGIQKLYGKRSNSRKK
Put plainly: Inhibition of MMP-7 (unknown origin) using Mca-PLGLDpa-AR-NH2 as substrate preincubated for 30 mins by fluorescence assay. Summed up:
as §1

The target of assay [5] is 72 kDa type IV collagenase (Homo sapiens, UniProt P08253). Put plainly: Inhibition of MMP-2 (unknown origin) using Mca-PLGLDpa-AR-NH2 as substrate preincubated for 30 mins by fluorescence assay. The essentials:
as §1

The target of assay [6] is Stromelysin-1 (Homo sapiens, UniProt P08254). Kind of assay: Inhibition of MMP-3 (unknown origin) using Mca-PLGLDpa-AR-NH2 as substrate preincubated for 30 mins by fluorescence assay. Summed up:
as §1

Assay [7] deals with T2, Interstitial collagenase (Homo sapiens, UniProt P03956).
T2 sequence (P03956 whole entry): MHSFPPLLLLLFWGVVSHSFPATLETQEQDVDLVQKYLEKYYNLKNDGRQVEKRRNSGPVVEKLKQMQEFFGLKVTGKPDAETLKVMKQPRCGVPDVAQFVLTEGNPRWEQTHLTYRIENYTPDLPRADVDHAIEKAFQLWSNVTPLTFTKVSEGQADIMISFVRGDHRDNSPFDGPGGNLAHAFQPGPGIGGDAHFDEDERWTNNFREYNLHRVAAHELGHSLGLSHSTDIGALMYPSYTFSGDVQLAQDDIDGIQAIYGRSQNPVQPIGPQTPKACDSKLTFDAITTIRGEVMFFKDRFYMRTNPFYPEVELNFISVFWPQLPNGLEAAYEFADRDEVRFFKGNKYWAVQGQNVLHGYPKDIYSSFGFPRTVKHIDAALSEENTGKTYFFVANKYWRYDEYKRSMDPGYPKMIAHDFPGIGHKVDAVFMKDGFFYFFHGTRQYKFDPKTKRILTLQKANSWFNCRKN
Put plainly: Inhibition of MMP-1 (unknown origin) using Mca-PLGLDpa-AR-NH2 as substrate preincubated for 30 mins by fluorescence assay. Summed up:
as §1

Sequence of Matrix metalloproteinase-9 (P14780 whole entry): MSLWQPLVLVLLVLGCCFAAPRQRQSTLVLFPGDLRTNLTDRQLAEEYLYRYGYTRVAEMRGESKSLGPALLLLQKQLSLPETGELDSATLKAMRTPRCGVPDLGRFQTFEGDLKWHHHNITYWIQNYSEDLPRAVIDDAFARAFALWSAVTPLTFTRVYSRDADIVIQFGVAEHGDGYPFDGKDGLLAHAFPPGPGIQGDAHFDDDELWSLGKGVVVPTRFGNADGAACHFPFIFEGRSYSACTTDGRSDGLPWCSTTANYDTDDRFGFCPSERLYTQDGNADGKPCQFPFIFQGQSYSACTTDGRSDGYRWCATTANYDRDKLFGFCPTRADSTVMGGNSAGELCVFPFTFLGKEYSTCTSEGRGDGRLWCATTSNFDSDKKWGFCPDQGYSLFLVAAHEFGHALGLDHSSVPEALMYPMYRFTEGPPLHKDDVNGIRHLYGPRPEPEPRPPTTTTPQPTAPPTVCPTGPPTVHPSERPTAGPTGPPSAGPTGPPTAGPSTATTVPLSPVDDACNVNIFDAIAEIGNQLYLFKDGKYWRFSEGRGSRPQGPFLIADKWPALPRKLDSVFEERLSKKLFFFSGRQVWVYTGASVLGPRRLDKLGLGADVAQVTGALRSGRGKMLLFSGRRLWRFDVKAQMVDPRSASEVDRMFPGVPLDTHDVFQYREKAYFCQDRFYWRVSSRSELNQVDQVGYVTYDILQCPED
Sequence of Stromelysin-1 (P08254 whole entry): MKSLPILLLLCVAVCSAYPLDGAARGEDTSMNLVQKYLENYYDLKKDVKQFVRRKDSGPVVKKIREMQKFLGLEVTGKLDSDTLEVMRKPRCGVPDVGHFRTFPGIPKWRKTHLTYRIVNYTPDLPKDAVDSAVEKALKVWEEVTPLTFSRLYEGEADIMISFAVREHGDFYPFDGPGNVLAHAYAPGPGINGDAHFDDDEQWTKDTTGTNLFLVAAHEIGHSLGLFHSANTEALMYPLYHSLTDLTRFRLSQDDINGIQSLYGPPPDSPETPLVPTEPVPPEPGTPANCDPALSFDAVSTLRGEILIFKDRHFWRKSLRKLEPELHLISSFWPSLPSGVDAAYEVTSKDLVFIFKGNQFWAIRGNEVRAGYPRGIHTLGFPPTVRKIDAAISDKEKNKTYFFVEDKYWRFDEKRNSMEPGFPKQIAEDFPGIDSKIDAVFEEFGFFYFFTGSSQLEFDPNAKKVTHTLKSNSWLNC
Sequence of 72 kDa type IV collagenase (P08253 whole entry): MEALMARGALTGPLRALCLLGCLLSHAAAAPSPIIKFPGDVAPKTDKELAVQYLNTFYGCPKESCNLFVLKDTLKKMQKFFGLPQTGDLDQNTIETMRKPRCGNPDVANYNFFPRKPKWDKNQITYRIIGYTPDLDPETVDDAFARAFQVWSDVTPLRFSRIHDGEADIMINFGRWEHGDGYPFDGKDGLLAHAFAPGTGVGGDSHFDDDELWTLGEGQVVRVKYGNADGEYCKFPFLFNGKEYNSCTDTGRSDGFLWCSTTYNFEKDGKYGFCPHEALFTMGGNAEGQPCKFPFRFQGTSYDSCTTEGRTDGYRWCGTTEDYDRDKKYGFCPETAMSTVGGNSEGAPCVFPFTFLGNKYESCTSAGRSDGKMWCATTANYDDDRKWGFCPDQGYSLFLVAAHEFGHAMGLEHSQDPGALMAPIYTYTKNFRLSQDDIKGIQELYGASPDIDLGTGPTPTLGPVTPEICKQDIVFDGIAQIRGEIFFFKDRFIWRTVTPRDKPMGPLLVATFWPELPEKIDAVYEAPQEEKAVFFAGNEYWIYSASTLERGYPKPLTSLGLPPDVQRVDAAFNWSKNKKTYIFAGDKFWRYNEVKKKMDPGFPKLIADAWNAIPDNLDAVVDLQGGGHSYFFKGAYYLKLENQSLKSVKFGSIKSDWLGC

For the compound `O=S(=O)(N[C@H]1CCC[C@H]1S)c1ccc(Oc2ccccc2)cc1`, the Ki is 68 nM in assay [1]; 160 nM in assay [2]; 280 nM in assay [3]; above 100000 nM in assay [4]; 430 nM in assay [5].

`O=S(=O)(N[C@H]1CCC[C@@H]1S)c1ccc(Oc2ccccc2)cc1`: the Ki in assay [1] was 31 nM; in assay [2], 17 nM; in assay [3], 38 nM; in assay [4], above 100000 nM; in assay [6], above 200000 nM; in assay [5], 4.6 nM. Further, in assay [7], the Ki worked out at 2100 nM.

Regarding `O=S(=O)(N[C@@H]1CCC[C@H]1S)c1ccc(Oc2ccccc2)cc1`, the Ki is 10 nM in assay [1]; 10 nM in assay [2]; 42 nM in assay [3]; 36000 nM in assay [4]; above 100000 nM in assay [6]; 67 nM in assay [5].

As for `O=S(=O)(N[C@H]1CNC[C@@H]1S)c1ccc(Oc2ccccc2)cc1`, the Ki in assay [4] is above 200000 nM; in assay [7], 50000 nM.

For `O=S(=O)(N[C@@H]1CNC[C@H]1S)c1ccc(Oc2ccccc2)cc1`, the Ki in assay [4] was 4100 nM; in assay [7], 6300 nM.

As for `CNC(=O)[C@H](Cc1ccccc1)NC(=O)[C@@H](CC(C)C)S[C@H]1CN(C(C)=O)C[C@H]1S` (mixture of isomers), the Ki stood at 6.2 nM in assay [1]; 5.7 nM in assay [3]; 91 nM in assay [4]; 990 nM in assay [6]; 14 nM in assay [5]; 99 nM in assay [7].

Regarding `CNC(=O)[C@H](Cc1ccccc1)NC(=O)[C@@H](CC(C)C)S[C@H]1CN(C(=O)CN2C(=O)c3ccccc3C2=O)C[C@H]1S` (mixture of isomers), the Ki in assay [1] was found to be 70 nM; in assay [3], 4.9 nM; in assay [4], 50 nM; in assay [6] it was 300 nM; in assay [5] it was 17 nM; in assay [7], 110 nM.

On to `CNC(=O)[C@H](Cc1ccccc1)NC(=O)[C@@H](CC(C)C)S[C@H]1CN(C(=O)CCCN2C(=O)c3ccccc3C2=O)C[C@H]1S` (mixture of isomers), for which the Ki in assay [1] turned out to be 6 nM; in assay [3], 3.9 nM; in assay [4], 12 nM; in assay [6] it was 31 nM; in assay [5], 8.5 nM; in assay [7], 75 nM.

In the case of `CNC(=O)[C@H](Cc1ccccc1)NC(=O)[C@@H](CC(C)C)S[C@H]1CN(C(=O)CCCCCN2C(=O)c3ccccc3C2=O)C[C@H]1S` (mixture of isomers), the Ki in assay [1] worked out at 7 nM; in assay [3] it was 0.98 nM; in assay [4] it was 11 nM; in assay [6] it was 1.9 nM; in assay [5] it was 1.7 nM; in assay [7] it was 52 nM.

On to `CNC(=O)[C@H](Cc1ccccc1)NC(=O)[C@@H](CC(C)C)S[C@H]1CNC[C@H]1S` (mixture of isomers), for which the Ki in assay [1] amounted to 310 nM; in assay [3], 5.3 nM; in assay [4] it was 230 nM; in assay [6] it was 4100 nM; in assay [5], 200 nM; in assay [7] it was 260 nM.

Take `O=S(=O)(N[C@@H]1CCC[C@@H]1S)c1ccc(Oc2ccccc2)cc1` (racemic): the Ki was 410 nM in assay [1]; 200 nM in assay [2]; 970 nM in assay [3]; above 20000 nM in assay [4]; 810 nM in assay [5]; above 100000 nM in assay [7].

As to `O=S(=O)(N[C@H]1CCC[C@@H]1S)c1ccc(-c2ccccc2)cc1` (racemic), the Ki in assay [1] amounted to 1200 nM; in assay [2] it was 230 nM; in assay [3] it was 630 nM; in assay [6], 10000 nM; in assay [5], 240 nM; in assay [7] it was 10000 nM.

In the case of `O=S(=O)(N[C@H]1CNC[C@@H]1S)c1ccc(Oc2ccccc2)cc1` (racemic), the Ki is above 25000 nM in assay [4] and 25000 nM in assay [7].

For `CN([C@H]1CN(C(N)=O)C[C@@H]1S)S(=O)(=O)c1ccc(Oc2ccccc2)cc1` (racemic), the Ki in assay [3] is 1.1 nM; in assay [4] it was above 25000 nM.
